# Article PMC3383288 (International Journal of Nanomedicine, 2012)
# Tests used:
# [1] = once-every-3-week schedule; cited from earlier work
# [2] = Tissue distribution in tumor-bearing mice; assay type: in vivo, nude mice; settings: for AUC of DTX: native DTX 10 mg/kg
# Summary of the method: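 Female nude mice bearing subcutaneous xenografts (cells in 50% Matrigel) got a single iv dose when tumors reached about 400 mm3. Free drug was sampled at 0.083, 1, 6, 24 and 48 h (n = 3 per time). Heart blood was taken under ether into heparin, and plasma was spun at 4°C. Organs were rinsed, stored at −30°C and homogenized 25% w/w in PBS pH 7.4. Drug was quantified by reversed-phase HPLC at 40°C.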
# [3] = Toxicity dose-finding study in nude mice; assay type: in vivo
# [4] = Toxicology studies in mice; assay type: in vivo, mice (Crlj:CD1 (ICR)); settings: for ALT / AST / CRE / UN: native DTX 10 mg/kg iv x3 at 4-day intervals, one mouse
# Summary of the method: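 Male Crlj:CD1 (ICR) mice (n = 10) received iv dosing three times at 4-day intervals, and condition and body weight were followed for 49 days. Mice were killed one at a time for blood collection and autopsy, including macroscopic review of liver and bone marrow. AST, ALT, creatinine and urea nitrogen were run on a clinical chemistry analyzer, with hematology on an automated analyzer.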
# [5] = system: MDA-MB-231 human breast tumor; test: MDA-MB-231 human breast tumor xenograft model; assay type: in vivo, nude mice
# Summary of the method: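 3 × 10^6 cells in 50% Matrigel were injected subcutaneously into the backs of female 5-week-old nude mice. Dosing started on day 0: three tail-vein iv injections at 4-day intervals, with an untreated control group. Tumor volume and body weight were tracked. Points are means of seven mice with standard error.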
# [6] = system: OCUM-2MLN human scirrhous gastric carcinoma; test: OCUM-2MLN orthotopic scirrhous gastric carcinoma model; assay type: in vivo, nude mice; settings: DTX 10 mg/kg; data not shown
# [7] = Toxicology study in cynomolgus monkeys; assay type: in vivo
# Summary of the method: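 Male cynomolgus monkeys aged 3–4 years (2.5–3.7 kg, n = 3) were dosed iv three times at 2-week intervals. Food consumption, general condition and body weight were followed for 42 days. White blood cell and neutrophil counts were monitored. Values are means of three monkeys with standard deviation.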
# [8] = system: advanced gastric cancer; settings: monotherapy, patients with advanced gastric cancer; cited from earlier work
# [9] = native DTX 3 mg/kg iv three times at 2-week intervals
smiles,measurement,setting,value
"CC(=O)O[C@@]12CO[C@@H]1C[C@H](O)[C@@]1(C)C(=O)[C@H](O)C3=C(C)[C@@H](OC(=O)[C@H](O)[C@@H](NC(=O)OC(C)(C)C)c4ccccc4)C[C@@](O)([C@@H](OC(=O)c4ccccc4)[C@H]21)C3(C)C [Native DTX, Docetaxel]",MTD in humans,[1],100 mg/m^2
same,AUC of DTX,[2]; Heart,9.5 μg/g or mL · h
same,AUC of DTX,[2]; Kidney,44.2 μg/g or mL · h
same,AUC of DTX,[2]; Liver,40.1 μg/g or mL · h
same,AUC of DTX,[2]; Lung,13.6 μg/g or mL · h
same,AUC of DTX,[2]; Plasma,6.7 μg/g or mL · h
same,AUC of DTX,[2]; Spleen,27.3 μg/g or mL · h
same,AUC of DTX,[2]; Tumor,12.6 μg/g or mL · h
same,time DTX in plasma remained over 0.1 μg/mL,[2]; native DTX 10 mg/kg iv,less than 5 hours
same,MTD converted to human equivalent,"[3]; mouse MTD 10 mg/kg, three times at 4-day intervals",30.3 mg/m^2
same,body weight change,"[3]; native DTX 15 mg/kg vs less than 15 mg/kg, iv three times every 4 days",significant decrease in body weight
same,ALT,[4]; Day 1,28 U/L
same,AST,[4]; Day 1,85 U/L
same,CRE,[4]; Day 1,0.07 mg/dL
same,UN,[4]; Day 1,26.1 mg/dL
same,ALT,[4]; Day 7,44 U/L
same,AST,[4]; Day 7,239 U/L
same,CRE,[4]; Day 7,0.17 mg/dL
same,UN,[4]; Day 7,27.1 mg/dL
same,ALT,[4]; Day 10,23 U/L
same,AST,[4]; Day 10,91 U/L
same,CRE,[4]; Day 10,0.14 mg/dL
same,UN,[4]; Day 10,25.4 mg/dL
same,ALT,[4]; Day 14,19 U/L
same,AST,[4]; Day 14,62 U/L
same,CRE,[4]; Day 14,0.20 mg/dL
same,UN,[4]; Day 14,30.5 mg/dL
same,ALT,[4]; Day 21,24 U/L
same,AST,[4]; Day 21,71 U/L
same,CRE,[4]; Day 21,0.12 mg/dL
same,UN,[4]; Day 21,20.0 mg/dL
same,ALT,[4]; Day 28,22 U/L
same,AST,[4]; Day 28,65 U/L
same,CRE,[4]; Day 28,0.15 mg/dL
same,UN,[4]; Day 28,41.4 mg/dL
same,ALT,[4]; Day 35,46 U/L
same,AST,[4]; Day 35,171 U/L
same,CRE,[4]; Day 35,0.12 mg/dL
same,UN,[4]; Day 35,28.0 mg/dL
same,ALT,[4]; Day 42,27 U/L
same,AST,[4]; Day 42,83 U/L
same,CRE,[4]; Day 42,0.11 mg/dL
same,UN,[4]; Day 42,22.1 mg/dL
same,ALT,[4]; Day 49,22 U/L
same,AST,[4]; Day 49,56 U/L
same,CRE,[4]; Day 49,0.12 mg/dL
same,UN,[4]; Day 49,23.5 mg/dL
same,myelosuppression,"[4]; NC-6301 50 mg/kg, native DTX 10 mg/kg, data not shown",mild and transient
same,change in liver- or kidney-related blood test markers,"[4]; three injections, NC-6301 50 mg/kg, native DTX 10 mg/kg, 49 days",No significant change
same,maximum body weight loss,"[5]; native DTX 10 mg/kg iv x3, mice bearing MDA-MB-231 xenograft",approximately 10%
same,effect on tumor growth,"[5]; three injections at 4-day intervals, NC-6301 50 mg/kg, native DTX 10 mg/kg",transient and slight regression
same,body weight loss compared with NC-6301 at the higher dose,[6],worse
same,adverse effects,[7]; native DTX 3 mg/kg,adverse effects including gastrointestinal symptoms
same,additional weight lost compared with animals administered NC-6301,[7]; [9],up to 20%
same,white blood cell count and neutrophil count,[7]; [9],significantly decreased
same,decrease in food consumption,"[7]; native DTX 3 mg/kg, NC-6301 3 or 6 mg/kg, iv three times at 2-week intervals",critical decrease
same,response rate,[8],20%
